Screens deposited in PubChem by several laboratories.
The list is not random: actives were taken first. Their share in the collection is about 2.4%.
Myeloid diff MLP – myeloid differentiation induction; ER-HoxA9 myeloid progenitors, lysozyme-GFP differentiation, flow cytometry; 1% of 360,000 active; calls only at 10 µM; AID 624256;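 active = normalized GFP-positive differentiation at or above the plate's own cutoff, the solvent-only control mean plus 3 SD; inconclusive = no clear call, values can overlap the other calls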;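 note: cells exposed to compound for four days before flow analysis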
MT1-MMP act inh – MT1-MMP (human) activation inhibition; AID 651647; 0.061% of 360,000 active; HT1080 RFP-PRO-GFP cells, GFP/RFP ratio fluorescence, overnight; percent of plate control window, DMSO zero; P50281; GFP/RFP ratio change, % at 20 µM;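 active = GFP/RFP ratio change of at least 30% with cell ATP level not reduced by more than half and red fluorescence within 50% of control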
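Assay system: HT1080 RFP-PRO-GFP cells. Benchmarks: DMSO vehicle wells and RFP-L50D-GFP reporter cell wells. Times: overnight cell settling, then overnight compound exposure, 37 °C, 5% CO2. Compound: 20 µM single dose, 1% DMSO. Read-out basis: GFP/RFP fluorescence ratio.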
beta cell repl – inducers of beta-cell replication in MIN6 cells. MIN6 cells proliferation, ATPlite luminescence, 48 h; cells starved in 0.2% serum; 100% = growth in 10% serum. 0.29% of 330,000 active. AID 2380. proliferation, % at 10 µM;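 active = compounds whose signal lies at least 3.5 SD above the mean of all wells on their plate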;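 note: 0% = DMSO-treated cells in low-serum medium and 100% = 10% serum control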
DAGLB inhibitor – diacylglycerol lipase beta (human) inhibition; HEK293T DAGLB membrane lysate, EnzChek fluorogenic substrate; inhibition, % at 5.17 µM; 0.059% of 340,000 active; in the data active = inhibition above about 34%;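 note: 0% = enzyme with vehicle and 100% = wells lacking enzyme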
NRP1-CendR mod – alters CendR peptide binding to human NRP-1. FAM-RPARPAR peptide binding to NRP-1, fluorescence polarization. inhibition, % at 25 µM. 0.85% of 360,000 active;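 active = inhibition or corrected inhibition above about 18%, plus a signal ratio from 0.5 to 1.5, limit read from the data, passing the limit was not always enough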
SENP1 inh – SENP1 (human) catalytic domain inhibition | AID 624204 | recombinant SENP1 catalytic domain, CyPet-SUMO1-YPet FRET cleavage | 0.21% of 360,000 active | inhibition, % at 10 µM | Q9P0U3;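 active = inhibition at least 30% at 10 µM, raw YFP signal under a set limit, fluorescence ratio 0.5 to 1.5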;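 note: 0% = enzyme with DMSO and 100% = no enzyme wells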
Target sequence (Q9P0U3 419-644 limits assumed): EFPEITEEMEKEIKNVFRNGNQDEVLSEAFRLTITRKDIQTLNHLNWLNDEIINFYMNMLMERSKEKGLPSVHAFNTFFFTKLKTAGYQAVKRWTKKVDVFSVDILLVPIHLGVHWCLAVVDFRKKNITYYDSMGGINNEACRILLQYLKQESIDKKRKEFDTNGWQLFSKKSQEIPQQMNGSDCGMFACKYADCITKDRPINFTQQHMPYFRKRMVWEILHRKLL
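Material – human SENP1 catalytic domain · Input – SENP1 enzyme, 20 pM final · Compound dosing – single concentration of 10 µM compound, 0.5% DMSO final · Timing – enzyme reaction for 50 min at room temperature, dark · Measured by – FRET fluorescence in CFP and YFP emission channels · Control set – no-enzyme wells low, DMSO-plus-enzyme wells high control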
Myeloid diff CP1 – compounds promoting myeloid differentiation | shares compounds with Myeloid diff MLP | ER-HoxA9 myeloid progenitors, GFP/Mac1 double-positive flow | calls only | 2% of 2,300 active | AID 651706;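 active = share of green or green-and-red cells above 9 and 9% in run 1 or 4 and 3% in run 2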
GFP autofluor – counter-screen for myeloid differentiation promoters: compound fluorescence; shares compounds with Myeloid diff MLP; ER-HoxA9 myeloid progenitors, no estrogen, GFP autofluorescence flow cytometry; vehicle wells 0%, positive control 100%; fluorescence response, % (concentration not given with the values); 7.4% of 2,300 active;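 active = over 5% cells positive for green fluorescent reporter, or over 2% positive for both it and APC stain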;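 note: range taken on the double positive population between DMSO and positive control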
* = called active by the depositor; i = inactive; ? = inconclusive; nt = no result given; + = active, no number.

SMILES	Myeloid diff MLP	MT1-MMP act inh	beta cell repl	DAGLB inhibitor	NRP1-CendR mod	SENP1 inh	Myeloid diff CP1	GFP autofluor
Cc1nc(Cc2nnc(SC(C)C(=O)N3c4ccccc4NC(=O)C3(C)C)o2)cs1 (stereo unspecified)	i	0.9	nt	-1.1	3.3	2.5	nt	nt
CN1C(=O)N(C)c2ccc(C=O)c3cccc1c23	i	-8.1	6.6	-1.8	14.5	-30.6	nt	nt
COc1cc(NCCCNC(C)C)c2nccc(C)c2c1	+	4.6	nt	-1.6	26.0*	-17.5	i	0.3
Cc1ccc(C(=O)c2sc3c(c2N)c(=O)[nH]c(=O)n3CCc2ccccc2)cc1	i	-0.9	-5.9	1.8	-2.0	-6.1	nt	nt
Cc1cccc(NC(=O)CNC(=O)CCc2nc3sc4c(c3c(=O)[nH]2)CCCC4)c1C	+	-21.0	4.2	3.5	-118.5	-23.0	i	0.0
Cc1c(Br)c(O)c(Br)c2sc(=O)oc12	i	-1.1	-6.3	14.1	8.6	2.3	i	0.0
Cc1ccccc1Nc1nc(N)nc(CSc2n[nH]c(N)n2)n1	+	6.5	0.1	2.2	1.3	0.2	i	0.0
C[C@H](NC(=O)c1nc[nH]c1C(=O)NC1CCNCC1)C(=O)OCc1ccccc1	nt	nt	3.5	nt	nt	nt	nt	nt
CC[n+]1c(C)cc(C)n1-c1ccccc1	i	-0.1	-0.1	1.9	17.6	-0.5	i	0.0
Cc1ccccc1N1C(=O)C(Cc2ccc(F)cc2)S/C1=C(\C#N)C(N)=O (stereo unspecified)	i	-121.1	1.1	nt	6.7	25.8	i	4.9
COc1cccc(NC(=O)CN(C)C(=O)CC(NC(=O)c2ccccc2Cl)c2ccccc2)c1 (stereo unspecified)	i	-1.2	-1.0	-1.9	14.4	1.1	nt	nt
Cc1cc(C(=O)NC(C)CCc2ccccc2)ccc1[N+](=O)[O-] (stereo unspecified)	i	-0.6	-2.3	-6.6	5.5	-0.2	nt	nt
O=C(CCCN1C(=O)C(=Cc2ccc3c(c2)OCO3)SC1=S)Nc1ccc(C(=O)O)c(O)c1	i	-1.5	nt	nt	-63.4	-27.1	i	0.2
CN1C(=O)/C(=C/c2ccc(O)c([N+](=O)[O-])c2)NC1=S	i	13.5	-2.4	12.8	11.5	-0.9	nt	nt
CCOc1ccc(S(=O)(=O)Nc2cccc(C(=O)NCCCN3CCCC3=O)c2)cc1	i	-0.6	-1.4	0.1	-2.6	-0.7	i	0.0
Nn1c(SCC(=O)NCCC2=CCCCC2)nnc1C1CCCCC1	i	-4.6	-2.0	2.7	3.5	0.5	nt	nt
COc1ccccc1-c1csc(C(C)(O)c2cccc(F)c2)n1 (stereo unspecified)	i	-2.6	nt	nt	-8.0	2.1	nt	nt
CC(=O)c1nn(-c2cccc(Br)c2)cc1C(=O)c1ccc(Cl)cc1	i	-0.8	2.8	-4.2	13.2	-1.1	nt	nt
COc1ccc(CCn2c(C)cc(C(=O)CN3C(=O)C(=O)N(C4CCCC4)C3=O)c2C)cc1OC	i	-3.5	-5.5	3.2	-8.2	-0.3	nt	nt
c1ccc(Cc2c(-c3ccccc3)nc3c4ccccc4ccn23)cc1	+	nt	nt	-1.7	1.2	-11.5	i	0.4
CC(C)C(=O)Nc1ccc(C(=O)NNC(=O)c2ccco2)cc1	i	-1.1	-1.7	-1.6	-11.6	2.1	nt	nt
CS(=O)(=O)N(Cc1ccc(Cl)cc1)c1ccc(C(=O)NCCSc2ccccn2)cc1	+	-16.8	0.0	0.1	-7.2	2.1	i	3.9
